Results taken from ChEMBL document CHEMBL3098105, “7,7'-Diazaindirubin--a small molecule inhibitor of casein kinase 2 in vitro and in cells” (Bioorg Med Chem, 2014).

What was measured:
COLO 205 = assay: Antiproliferative activity against human COLO205 cells after 3 days by sulforhodamine B assay; type: functional; settings: COLO 205, 72 h
Outline: (§1)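 Tested in the NCI 60 cell line panel. GI50 is the concentration giving 50% inhibition of cell growth, and values are the mean of two series of tests.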

MCF7 [1] = assay: Antiproliferative activity against human MCF7 cells after 3 days by sulforhodamine B assay; type: functional; settings: MCF7, 72 h; outline: as §1
[2] = biological target: Dual specificity mitogen-activated protein kinase kinase 6 (Homo sapiens) (UniProt P52564); assay: Inhibition of human MKK6 assessed as residual activity at 1 uM relative to control
[3] = biological target: Serine/threonine-protein kinase pim-3 (Homo sapiens) (UniProt Q86V86); assay: Inhibition of human Pim-3 assessed as residual activity at 1 uM relative to control
[4] = biological target: G protein-coupled receptor kinase 6 (Homo sapiens) (UniProt P43250); assay: Inhibition of human GRK6 assessed as residual activity at 1 uM relative to control
[5] = biological target: Aurora kinase B (Homo sapiens) (UniProt Q96GD4); assay: Inhibition of Aurora-B (unknown origin) assessed as residual activity at 1 uM relative to control
[6] = biological target: Tyrosine-protein kinase FRK (Homo sapiens) (UniProt P42685); assay: Inhibition of human PTK5 assessed as residual activity at 1 uM relative to control
[7] = biological target: Myotonin-protein kinase (Homo sapiens) (UniProt Q09013); assay: Inhibition of human DMPK assessed as residual activity at 1 uM relative to control
[8] = biological target: Fibroblast growth factor receptor 1 (Homo sapiens) (UniProt P11362); assay: Inhibition of human FGFR1 assessed as residual activity at 1 uM relative to control
[9] = biological target: Homeodomain-interacting protein kinase 1 (Homo sapiens) (UniProt Q86Z02); assay: Inhibition of human HIPK1 assessed as residual activity at 1 uM relative to control
[10] = biological target: Casein kinase I isoform gamma-2 (Homo sapiens) (UniProt P78368); assay: Inhibition of human CK1gamma2 assessed as residual activity at 1 uM relative to control
SK-OV-3 = assay: Antiproliferative activity against human SKOV3 cells after 3 days by sulforhodamine B assay; type: functional; settings: SK-OV-3, 72 h; outline: as §1
[11] = biological target: Calcium/calmodulin-dependent protein kinase type II subunit beta (Homo sapiens) (UniProt Q13554); assay: Inhibition of human CaMK2beta assessed as residual activity at 1 uM relative to control
[12] = biological target: Receptor tyrosine-protein kinase erbB-4 (Homo sapiens) (UniProt Q15303); assay: Inhibition of human ErbB4 assessed as residual activity at 1 uM relative to control
[13] = biological target: Homeodomain-interacting protein kinase 3 (Homo sapiens) (UniProt Q9H422); assay: Inhibition of human HIPK3 assessed as residual activity at 1 uM relative to control
[14] = biological target: Fibroblast growth factor receptor 4 (Homo sapiens) (UniProt P22455); assay: Inhibition of human FGFR4 assessed as residual activity at 1 uM relative to control
[15] = biological target: Tyrosine-protein kinase Yes (Homo sapiens) (UniProt P07947); assay: Inhibition of human Yes assessed as residual activity at 1 uM relative to control
[16] = biological target: T1, Muscle, skeletal receptor tyrosine-protein kinase (Homo sapiens) (UniProt O15146); assay: Inhibition of MUSK (unknown origin) assessed as residual activity at 1 uM relative to control
T1 sequence (whole entry): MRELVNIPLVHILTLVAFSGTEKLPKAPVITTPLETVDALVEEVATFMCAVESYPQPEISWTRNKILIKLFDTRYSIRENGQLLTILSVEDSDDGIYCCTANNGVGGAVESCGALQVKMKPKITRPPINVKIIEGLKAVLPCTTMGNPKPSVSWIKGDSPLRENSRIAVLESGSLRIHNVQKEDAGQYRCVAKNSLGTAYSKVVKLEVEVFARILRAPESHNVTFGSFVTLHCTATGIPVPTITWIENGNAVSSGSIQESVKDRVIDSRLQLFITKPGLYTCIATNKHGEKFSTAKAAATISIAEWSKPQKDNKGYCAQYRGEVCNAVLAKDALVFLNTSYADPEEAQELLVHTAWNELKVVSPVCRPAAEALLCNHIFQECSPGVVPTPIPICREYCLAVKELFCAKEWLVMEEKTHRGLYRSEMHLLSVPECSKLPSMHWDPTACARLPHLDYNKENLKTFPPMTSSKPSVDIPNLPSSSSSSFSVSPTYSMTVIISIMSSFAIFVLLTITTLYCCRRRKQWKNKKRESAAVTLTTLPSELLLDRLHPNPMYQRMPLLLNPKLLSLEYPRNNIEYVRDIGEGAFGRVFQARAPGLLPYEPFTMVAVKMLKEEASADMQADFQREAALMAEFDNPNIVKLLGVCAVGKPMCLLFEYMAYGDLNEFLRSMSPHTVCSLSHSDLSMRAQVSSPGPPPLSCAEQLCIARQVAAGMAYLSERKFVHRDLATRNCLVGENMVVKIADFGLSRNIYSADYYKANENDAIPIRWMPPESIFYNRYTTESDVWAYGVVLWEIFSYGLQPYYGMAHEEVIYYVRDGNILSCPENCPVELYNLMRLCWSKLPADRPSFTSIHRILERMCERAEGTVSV

[17] = biological target: Mitogen-activated protein kinase 9 (Homo sapiens) (UniProt P45984); assay: Inhibition of human JNK2alpha2 assessed as residual activity at 1 uM relative to control
[18] = biological target: RAC-beta serine/threonine-protein kinase (Homo sapiens) (UniProt P31751); assay: Inhibition of human PKBbeta assessed as residual activity at 1 uM relative to control
[19] = biological target: Casein kinase I isoform gamma-3 (Homo sapiens) (UniProt Q9Y6M4); assay: Inhibition of human CK1gamma3 assessed as residual activity at 1 uM relative to control
MCF7 [20] = assay: Cell cycle arrest in human MCF7 cells assessed as accumulation at S phase at 1 uM after 24 hrs using propidium iodide staining by FACS analysis (reference value: 18.59%); type: functional
MCF7 [21] = assay: Antiproliferative activity against human MCF7 cells after 3 days by SRB assay; type: functional, cell-based; settings: MCF7, 72 h
Outline: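 Cells grown at 37 °C, 5% CO2, with 10% heat-inactivated FBS: LXFL529L in RPMI 1640, MCF7 and HT29 in DMEM. Seeded, allowed 24 h growth, then exposed to the drug at various concentrations for 3 days in serum medium. Fixed with TCA for 1 h at 4 °C, stained with 0.4% SRB, eluted in 10 mM Tris pH 10.5, read at 570 nm as % T/C. IC50 taken from dose–response curves of at least three independent experiments.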

[22] = biological target: Insulin receptor (Homo sapiens) (UniProt P06213); assay: Inhibition of human IR assessed as residual activity at 1 uM relative to control
HL-60 = assay: Antiproliferative activity against human HL60 cells after 3 days by sulforhodamine B assay; type: functional; settings: HL-60, 72 h; outline: as §1
[23] = biological target: Focal adhesion kinase 1 (Homo sapiens) (UniProt Q05397); assay: Inhibition of human FAK assessed as residual activity at 1 uM relative to control
[24] = Antiproliferative activity against human UACC257 cells after 3 days by sulforhodamine B assay; type: functional; settings: UACC-257, 72 h

Sequence of RAC-beta serine/threonine-protein kinase (Homo sapiens) (P31751 whole entry, canonical isoform): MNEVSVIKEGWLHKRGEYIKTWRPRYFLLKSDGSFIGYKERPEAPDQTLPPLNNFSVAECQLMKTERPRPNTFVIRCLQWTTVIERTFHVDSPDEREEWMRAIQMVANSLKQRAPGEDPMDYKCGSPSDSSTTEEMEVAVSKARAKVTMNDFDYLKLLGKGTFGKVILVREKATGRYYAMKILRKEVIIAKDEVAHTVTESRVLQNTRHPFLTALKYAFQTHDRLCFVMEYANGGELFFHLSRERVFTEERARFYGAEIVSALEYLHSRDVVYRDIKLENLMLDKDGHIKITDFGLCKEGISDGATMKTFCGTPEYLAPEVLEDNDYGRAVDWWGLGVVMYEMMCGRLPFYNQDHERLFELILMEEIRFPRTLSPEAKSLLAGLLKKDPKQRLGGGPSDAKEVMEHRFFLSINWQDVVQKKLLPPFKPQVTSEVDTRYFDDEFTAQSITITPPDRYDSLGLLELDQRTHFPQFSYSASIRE
Sequence of Dual specificity mitogen-activated protein kinase kinase 6 (Homo sapiens) (P52564 whole entry): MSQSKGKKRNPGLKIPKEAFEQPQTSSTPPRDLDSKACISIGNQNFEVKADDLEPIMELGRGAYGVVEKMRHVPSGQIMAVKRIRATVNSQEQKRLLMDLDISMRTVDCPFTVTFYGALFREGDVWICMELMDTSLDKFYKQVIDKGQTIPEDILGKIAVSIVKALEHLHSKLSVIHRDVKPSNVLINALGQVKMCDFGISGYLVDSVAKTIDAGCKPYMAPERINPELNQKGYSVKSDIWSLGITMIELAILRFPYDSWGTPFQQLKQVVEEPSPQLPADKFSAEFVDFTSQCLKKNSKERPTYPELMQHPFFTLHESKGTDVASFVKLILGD
Sequence of Myotonin-protein kinase (Homo sapiens) (Q09013 whole entry): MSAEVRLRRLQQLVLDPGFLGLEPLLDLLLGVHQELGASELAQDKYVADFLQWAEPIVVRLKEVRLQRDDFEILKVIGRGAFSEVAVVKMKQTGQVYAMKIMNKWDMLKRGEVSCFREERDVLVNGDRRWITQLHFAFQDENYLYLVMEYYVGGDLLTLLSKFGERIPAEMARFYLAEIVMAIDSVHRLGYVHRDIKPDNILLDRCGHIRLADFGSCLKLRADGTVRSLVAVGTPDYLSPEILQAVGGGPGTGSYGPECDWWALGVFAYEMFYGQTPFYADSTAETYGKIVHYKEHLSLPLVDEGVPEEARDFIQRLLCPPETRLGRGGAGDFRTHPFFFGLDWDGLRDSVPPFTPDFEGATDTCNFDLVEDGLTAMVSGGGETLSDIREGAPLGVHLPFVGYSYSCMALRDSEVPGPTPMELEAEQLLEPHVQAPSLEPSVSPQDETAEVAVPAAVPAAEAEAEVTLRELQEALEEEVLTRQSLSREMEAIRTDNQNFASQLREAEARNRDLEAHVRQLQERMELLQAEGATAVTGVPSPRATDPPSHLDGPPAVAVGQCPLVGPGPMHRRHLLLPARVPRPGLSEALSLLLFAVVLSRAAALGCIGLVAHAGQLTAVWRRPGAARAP
Sequence of Casein kinase I isoform gamma-2 (Homo sapiens) (P78368 whole entry, looked up, canonical isoform): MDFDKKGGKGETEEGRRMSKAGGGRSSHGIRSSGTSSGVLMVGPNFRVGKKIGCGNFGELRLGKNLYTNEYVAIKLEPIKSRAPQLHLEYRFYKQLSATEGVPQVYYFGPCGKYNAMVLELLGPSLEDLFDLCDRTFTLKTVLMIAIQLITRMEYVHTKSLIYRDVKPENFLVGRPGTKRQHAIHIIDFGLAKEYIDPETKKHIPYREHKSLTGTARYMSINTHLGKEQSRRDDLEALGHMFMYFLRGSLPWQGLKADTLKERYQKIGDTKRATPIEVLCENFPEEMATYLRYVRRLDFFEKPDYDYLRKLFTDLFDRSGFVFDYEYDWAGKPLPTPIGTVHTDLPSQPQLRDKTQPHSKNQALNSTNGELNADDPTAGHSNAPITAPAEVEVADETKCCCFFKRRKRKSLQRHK
Sequence of Calcium/calmodulin-dependent protein kinase type II subunit beta (Homo sapiens) (Q13554 whole entry): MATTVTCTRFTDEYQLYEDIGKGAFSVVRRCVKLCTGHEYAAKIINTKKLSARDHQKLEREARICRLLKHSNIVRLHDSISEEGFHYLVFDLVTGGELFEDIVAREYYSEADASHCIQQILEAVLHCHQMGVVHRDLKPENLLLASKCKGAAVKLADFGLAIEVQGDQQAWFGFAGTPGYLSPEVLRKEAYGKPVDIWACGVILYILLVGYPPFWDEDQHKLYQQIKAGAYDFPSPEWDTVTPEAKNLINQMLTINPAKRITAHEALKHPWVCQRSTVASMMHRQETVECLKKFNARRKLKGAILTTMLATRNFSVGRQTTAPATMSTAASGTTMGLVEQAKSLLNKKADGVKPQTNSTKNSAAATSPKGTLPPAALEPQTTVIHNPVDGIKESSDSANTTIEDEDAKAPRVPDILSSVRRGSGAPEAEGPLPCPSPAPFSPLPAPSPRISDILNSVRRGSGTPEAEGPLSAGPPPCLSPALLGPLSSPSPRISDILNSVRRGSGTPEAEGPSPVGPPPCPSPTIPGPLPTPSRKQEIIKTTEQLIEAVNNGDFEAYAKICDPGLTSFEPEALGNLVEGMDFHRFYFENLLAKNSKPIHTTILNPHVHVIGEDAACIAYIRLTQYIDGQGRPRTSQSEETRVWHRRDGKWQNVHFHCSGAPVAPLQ
Sequence of Focal adhesion kinase 1 (Homo sapiens) (Q05397 2-1052 limits assumed): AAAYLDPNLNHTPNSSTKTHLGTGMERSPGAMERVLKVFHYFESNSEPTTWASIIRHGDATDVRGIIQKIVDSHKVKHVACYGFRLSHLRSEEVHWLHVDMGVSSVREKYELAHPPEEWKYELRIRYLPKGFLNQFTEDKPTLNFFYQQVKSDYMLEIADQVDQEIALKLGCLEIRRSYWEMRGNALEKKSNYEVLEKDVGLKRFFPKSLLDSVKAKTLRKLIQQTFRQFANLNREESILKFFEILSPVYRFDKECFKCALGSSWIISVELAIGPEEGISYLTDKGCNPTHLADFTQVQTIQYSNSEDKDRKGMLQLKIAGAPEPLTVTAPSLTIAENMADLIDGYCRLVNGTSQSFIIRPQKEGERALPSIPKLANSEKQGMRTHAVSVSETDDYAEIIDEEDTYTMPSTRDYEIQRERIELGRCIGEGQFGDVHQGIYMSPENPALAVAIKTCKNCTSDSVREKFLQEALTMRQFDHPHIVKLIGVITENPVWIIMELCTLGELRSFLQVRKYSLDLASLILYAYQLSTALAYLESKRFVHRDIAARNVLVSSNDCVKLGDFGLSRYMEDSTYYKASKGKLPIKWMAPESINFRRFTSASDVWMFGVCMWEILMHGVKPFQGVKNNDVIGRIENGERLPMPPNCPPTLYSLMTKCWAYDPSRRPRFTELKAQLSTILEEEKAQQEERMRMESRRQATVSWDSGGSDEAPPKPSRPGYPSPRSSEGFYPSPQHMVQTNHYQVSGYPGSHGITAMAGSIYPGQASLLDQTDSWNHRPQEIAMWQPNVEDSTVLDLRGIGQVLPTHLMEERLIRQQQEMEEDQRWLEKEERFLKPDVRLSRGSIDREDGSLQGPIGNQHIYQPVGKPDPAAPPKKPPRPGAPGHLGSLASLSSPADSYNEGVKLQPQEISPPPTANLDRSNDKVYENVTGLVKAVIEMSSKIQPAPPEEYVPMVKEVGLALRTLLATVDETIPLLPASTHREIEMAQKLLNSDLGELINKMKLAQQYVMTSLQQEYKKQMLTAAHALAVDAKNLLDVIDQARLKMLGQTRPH
Sequence of Fibroblast growth factor receptor 4 (Homo sapiens) (P22455 22-802 limits assumed): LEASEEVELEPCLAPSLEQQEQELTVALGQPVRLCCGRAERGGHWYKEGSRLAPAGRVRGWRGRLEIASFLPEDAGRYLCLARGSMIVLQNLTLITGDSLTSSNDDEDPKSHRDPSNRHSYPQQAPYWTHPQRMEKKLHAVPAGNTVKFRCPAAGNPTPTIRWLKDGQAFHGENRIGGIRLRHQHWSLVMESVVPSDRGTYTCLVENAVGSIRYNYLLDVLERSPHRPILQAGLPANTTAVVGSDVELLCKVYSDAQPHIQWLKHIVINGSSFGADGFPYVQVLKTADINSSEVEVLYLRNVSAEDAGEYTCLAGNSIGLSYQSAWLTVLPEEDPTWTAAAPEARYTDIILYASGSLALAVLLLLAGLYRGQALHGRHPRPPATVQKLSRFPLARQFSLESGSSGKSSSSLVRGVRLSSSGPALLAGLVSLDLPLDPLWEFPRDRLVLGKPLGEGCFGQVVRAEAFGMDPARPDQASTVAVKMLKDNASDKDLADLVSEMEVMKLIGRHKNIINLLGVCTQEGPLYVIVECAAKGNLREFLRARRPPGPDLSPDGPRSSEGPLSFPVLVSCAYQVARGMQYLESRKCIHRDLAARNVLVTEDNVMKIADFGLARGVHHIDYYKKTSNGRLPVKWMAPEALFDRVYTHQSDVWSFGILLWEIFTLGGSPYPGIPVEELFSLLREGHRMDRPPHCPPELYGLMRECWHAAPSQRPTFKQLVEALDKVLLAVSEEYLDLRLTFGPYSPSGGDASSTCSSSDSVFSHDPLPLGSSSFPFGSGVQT
Sequence of G protein-coupled receptor kinase 6 (Homo sapiens) (P43250 whole entry, looked up): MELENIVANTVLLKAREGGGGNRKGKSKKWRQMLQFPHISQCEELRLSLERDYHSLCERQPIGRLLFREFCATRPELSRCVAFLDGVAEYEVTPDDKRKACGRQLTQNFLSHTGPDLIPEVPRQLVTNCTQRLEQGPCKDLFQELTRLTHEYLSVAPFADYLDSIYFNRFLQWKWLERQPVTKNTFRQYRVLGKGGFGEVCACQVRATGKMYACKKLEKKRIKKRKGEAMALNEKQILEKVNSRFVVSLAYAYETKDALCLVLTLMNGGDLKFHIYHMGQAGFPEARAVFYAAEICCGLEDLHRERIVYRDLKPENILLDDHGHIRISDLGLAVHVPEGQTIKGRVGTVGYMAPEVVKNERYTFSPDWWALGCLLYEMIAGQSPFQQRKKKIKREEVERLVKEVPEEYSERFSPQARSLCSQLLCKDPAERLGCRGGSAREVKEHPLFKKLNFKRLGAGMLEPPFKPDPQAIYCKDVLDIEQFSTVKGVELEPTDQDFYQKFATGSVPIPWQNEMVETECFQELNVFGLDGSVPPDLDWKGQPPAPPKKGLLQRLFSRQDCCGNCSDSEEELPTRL

GI50 (COLO 205): 0.372 µM
GI50 (MCF7 [1]): 1.09 µM
Activity [2]: 87%
Activity [3]: 74%
Activity [4]: 94%
Activity [5]: 108%
Activity [6]: 92%
Activity [7]: 95%
Activity [8]: 101%
Activity [9]: 80%
Activity [10]: 114%
GI50 (SK-OV-3): 3.95 µM
Activity [11]: 99%
Activity [12]: 121%
Activity [13]: 94%
Activity [14]: 108%
Activity [15]: 120%
Activity [16]: 95%
Activity [17]: 101%
Activity [18]: 87%
Activity [19]: 37%
IC50 (MCF7 [21]): 0.5 µM
Activity [22]: 98%
GI50 (HL-60): 1.85 µM
Activity [23]: 110%
SMILES: O=C1Nc2ncccc2/C1=C1/Nc2ncccc2C1=O
Activity (MCF7 [20]): 12.87%
GI50 [24]: 0.214 µM
